What is called IC50 is the concentration that inhibits the measured activity by half. In general, half-life refers to the time needed for the level to fall by half in the phase considered. As a reminder, the share remaining is what is left of the initial amount, in per cent. Read a low share remaining as more turnover.

Molecules are shown by their SMILES.

The target of one series is BK receptors. The experiment in a line: Radioligand competition binding assay with [3H]BK in rat brain membranes. Conditions: pH 6.8, rat brain membranes, 1 nM [3H]BK; for IC50: read-out: IC50, BK receptors, [3H]BK. (Loss of bound radioactivity is the signal in a displacement assay; it reports binding, not function.)
Series [1] in a line: In vitro stability in rat plasma. Format: in vitro ADME. Conditions: for half-life: plasma, t1/2 in rat plasma, 37 °C.
A short description of series [2]: In vitro stability in human plasma. Format: in vitro ADME. The procedure, abridged:
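Test compound stock (50 mg/mL in water) was diluted 5-fold into lithium-heparin human plasma and incubated at 37 °C. Samples were taken at 1, 2, 4, 6, 12 and 24 h, quenched with EtOH and centrifuged. Supernatant was run on C-18 RP-HPLC (10–90% acetonitrile, 40 min). t1/2 = 0.693/b, where b is the slope of ln(fraction parent remaining) versus time. Three independent experiments.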

The nature of series [3]: Rat plasma stability of 1 with or without protease inhibitors. Conditions: t1/2, rat plasma, calculated after a 4 h incubation. It is filed as in vitro ADME. The procedure, abridged:
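Test compound was added to rat plasma together with one protease inhibitor (60 nM bestatin, 100 µM chymostatin, 1 mM PMSF, 10 µM captopril or 1 mM EDTA), with all five combined, or with none. Incubation was at 37 °C after 5-fold dilution of the stock. Parent remaining was measured by RP-HPLC after EtOH quench. t1/2 was calculated after 4 h incubation as 0.693/slope of ln(fraction remaining) versus time.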

Series [4] concerns naïve rats. Conditions: naïve animals, i.th.; cited from earlier work.
The test system of series [5] is SNL rats. The settings on record: nerve-injured animals (L5/L6 SNL), i.th., dose-dependent; cited from earlier work.
The test system of series [6] is naïve rats. The series is described as follows: von Frey filament and Infra-Red tests in naïve rats. Format: in vivo, rat. The procedure, abridged:
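Nonfasted male Sprague-Dawley rats (250–300 g) carried i.th. catheters placed through the atlanto-occipital membrane to lumbar level under ketamine/xylazine (80/12 mg/kg i.p.). Naïve rats received Dyn A-(2–13) with or without test compound (3 nmol/5 µL i.th.). Tests were run every 20 min up to 120 min. Infrared paw withdrawal latency was calibrated to ~20 s on the uninjured paw; von Frey thresholds used the up-down/Dixon method. One-way ANOVA, p ≤ 0.05.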

The test system of series [7] is SNL rats. The experiment in a line: Hypersensitivity tests in L5/L6 spinal nerve ligation. Format: in vivo, rat. Conditions: i.th. The procedure, abridged: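 L5/L6 spinal nerve-ligated male Sprague-Dawley rats (250–300 g, nonfasted) with lumbar-level i.th. catheters received test compound or vehicle at 3 nmol/5 µL i.th. Tactile paw withdrawal thresholds were measured against baseline and post-SNL values with von Frey filaments (up-down method, Dixon analysis) every 20 min up to 120 min after injection. One-way ANOVA, significance at p ≤ 0.05.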

Setting [8] is: i.th. co-administration 3 nmol/5 μL with Dyn A-(2–13) 3 nmol.

With `CC[C@H](C)[C@H](NC(=O)[C@H](CCCNC(=N)N)NC(=O)[C@H](CC(C)C)NC(=O)[C@@H](N)Cc1ccccc1)C(=O)N[C@@H](CCCNC(=N)N)C(=O)N1CCC[C@H]1C(=O)N[C@@H](CCCCN)C(=O)O` [compound 1, H-Phe-Leu-Arg-Ile-Arg-Pro-Lys-OH], the “log[IC50], BK receptors, [3H]BK” value at BK receptors is recorded as −6.83 ± 0.09. On BK receptors, the IC50 is 150 nM. In series [1] (rat plasma incubation), the “time to complete degradation” value is recorded as at most 4 h. Besides, the half-life was under 1 h in series [1] (rat, 24 h study); 144 min in series [2] (human, plasma); 48 min in series [3] (60 nM bestatin); 48 min in series [3] (1 mM EDTA); 48 min in series [3] (1 mM PMSF). The amount remaining at 24 h, 10 mg/mL in series [1] (rat, rat plasma) stood at 0%; in series [2] (human, human plasma), 0%. In series [2] (human plasma incubation), this compound gave a time to degradation of at most 4 h. In addition, the “Dyn A-induced hyperalgesia and motor impairments” value in the series with naïve rats [4] is “block Dyn A-induced hyperalgesia and motor impairments”. Besides, the “thermal hyperalgesia and mechanical hypersensitivity” value in the series with SNL rats [5] is “reverse thermal hyperalgesia and mechanical hypersensitivity”.
Turning to `CC[C@H](C)[C@H](NC(=O)[C@H](CCCNC(=N)N)NC(=O)[C@@H](CC(C)C)NC(=O)[C@@H](N)Cc1ccccc1)C(=O)N[C@@H](CCCNC(=N)N)C(=O)N1CCC[C@H]1C(=O)N[C@@H](CCCCN)C(=O)O` [compound 16, H-Phe-D-Leu-Arg-Ile-Arg-Pro-Lys-OH], on BK receptors, the “log[IC50], BK receptors, [3H]BK” value is listed as −6.90 ± 0.23 and the IC50 is 130 nM. Also, the “increase in stability in plasma compared to that of 1” value in series [1] worked out at 229 fold. Besides, the “Intact (%)” value in series [1] (rat plasma, after a 24 h incubation) is “more than 95%”. Moreover, in series [1] (rat, calculated from a 5 day stability test), the half-life was 160 h. In series [1] (rat, rat plasma), this compound came in with a fraction remaining at 24 h, 10 mg/mL of 99 ± 9% and an amount remaining at 120 h, 10 mg/mL of 66%. Further, in series [2] (human plasma, after a 24 h incubation), the “Intact (%)” value is “more than 95%”. The amount remaining at 24 h, 10 mg/mL in series [2] (human, human plasma) turned out to be 99 ± 10%. In the series on naïve rats [6] (setting [8]), the “Dyn A-(2–13)-induced tactile hypersensitivity (von Frey filament test)” value is reported as “blocked” and the “Dyn A-(2–13)-induced thermal hypersensitivity (Infra-Red test)” value is given as “blocked”. For the same compound, in the series on naïve rats [6] (i.th., 3 nmol/5 μL), the “time of maximal paw withdrawal threshold and latency after injection” value stood at 40 min. Moreover, in the series on SNL rats [7], the “nerve injury-related tactile hypersensitivity” value was “modulated”.
